Assay results reported in ChEMBL document CHEMBL3046016, “Antifeedant and growth inhibitory effects of some neo-clerodane diterpenoids isolated from Clerodendron species (Verbenaceae) on Earias vitella and Spodoptera litura” (2003).

What was measured:
Type in all cases: functional
Spodoptera litura [1] = experiment: Insecticidal activity against pupal stage of Spodoptera litura in compound-treated castor leaves assessed as pupal duration time at 5 ug/cm2 (reference value: 9.2 +/- 0.74 days)
Spodoptera litura [2] = experiment: Insecticidal activity against pupal stage of Spodoptera litura in compound-treated castor leaves assessed as pupal weight at 10 ug/cm2 (reference value: 302.4 +/- 5.9 mg)
Spodoptera litura [3] = experiment: Insecticidal activity against male adult Spodoptera litura in compound-treated castor leaves assessed as adult longevity time at 10 ug/cm2 (reference value: 9.4 +/- 0.48 days)
Earias vittella [4] = experiment: Insecticidal activity against third-instar larval stage of Earias vitella assessed as total larval duration time at 5 ug/cm3 administered through artificial diet containing Abelmoschus esculentus seed powder (reference value: 8.2 +/- 0.48 days)
Earias vittella [5] = experiment: Insecticidal activity against adult Earias vitella assessed as adult emergence at 5 ug/cm3 administered through artificial diet containing Abelmoschus esculentus seed powder (reference value: 88%)
Earias vittella [6] = experiment: Insecticidal activity against pupal stage of Earias vitella assessed as pupal duration time at 5 ug/cm3 administered through artificial diet containing Abelmoschus esculentus seed powder (reference value: 6.4 +/- 0.21 days)
Earias vittella [7] = experiment: Insecticidal activity against pupal stage of Earias vitella assessed as pupal duration time at 10 ug/cm3 administered through artificial diet containing Abelmoschus esculentus seed powder (reference value: 6.4 +/- 0.21 days)
Spodoptera litura [8] = experiment: Insecticidal activity against third-instar larval stage of Spodoptera litura in compound-treated castor leaves assessed as larval mortality at 10 ug/cm2 relative to control
Earias vittella [9] = experiment: Insecticidal activity against adult Earias vitella assessed as adult deformity at 5 ug/cm3 administered through artificial diet containing Abelmoschus esculentus seed powder (reference value: 4%)
Earias vittella [10] = experiment: Insecticidal activity against pupal stage of Earias vitella assessed as pupal weight at 10 ug/cm3 administered through artificial diet containing Abelmoschus esculentus seed powder (reference value: 88.2 +/- 4.01 mg)
Earias vittella [11] = experiment: Antifeedant activity against third-instar larval stage of Earias vitella assessed as decrease in diet consumption at 10 ug/cm3 administered through artificial diet containing Abelmoschus esculentus seed powder after 24 hr relative to acetone-treated control; parameters: scale not given: the % may be the effect or the level left
In short: (§1)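 Artificial diet was modified Klein medium with bhendi (Abelmoschus esculentus) seed powder in place of alfalfa. Compound in acetone was mixed into bhendi meal 12 h before diet preparation so the solvent evaporated. One 3 g diet cube was given to five freshly molted third-instar larvae in a muslin-covered container. After 24 h the cubes were weighed. %AF = 100 − (treated/control)×100.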

Earias vittella [12] = experiment: Insecticidal activity against third-instar larval stage of Earias vitella assessed as larval mortality at 10 ug/cm3 administered through artificial diet containing Abelmoschus esculentus seed powder (reference value: 4%)
Earias vittella [13] = experiment: Insecticidal activity against adult Earias vitella assessed as adult emergence at 10 ug/cm3 administered through artificial diet containing Abelmoschus esculentus seed powder (reference value: 88%)
Earias vittella [14] = experiment: Insecticidal activity against pupal stage of Earias vitella assessed as pupal mortality at 10 ug/cm3 administered through artificial diet containing Abelmoschus esculentus seed powder (reference value: 8%)
Earias vittella [15] = experiment: Insecticidal activity against male adult Earias vitella assessed as adult longevity time at 10 ug/cm3 administered through artificial diet containing Abelmoschus esculentus seed powder (reference value: 8.2 +/- 0.4 days)
Spodoptera litura [16] = experiment: Insecticidal activity against adult Spodoptera litura in compound-treated castor leaves assessed as adult deformity at 5 ug/cm2 relative to control
Spodoptera litura [17] = experiment: Insecticidal activity against pupal stage of Spodoptera litura in compound-treated castor leaves assessed as pupal mortality at 5 ug/cm2 relative to control
Earias vittella [18] = experiment: Insecticidal activity against female adult Earias vitella assessed as adult longevity time at 5 ug/cm3 administered through artificial diet containing Abelmoschus esculentus seed powder (reference value: 8.6 +/- 0.48 days)
Earias vittella [19] = experiment: Insecticidal activity against pupal stage of Earias vitella assessed as pupal weight at 5 ug/cm3 administered through artificial diet containing Abelmoschus esculentus seed powder (reference value: 88.2 +/- 4.01 mg)
Earias vittella [20] = experiment: Insecticidal activity against male adult Earias vitella assessed as adult longevity time at 5 ug/cm3 administered through artificial diet containing Abelmoschus esculentus seed powder (reference value: 8.2 +/- 0.4 days)
Earias vittella [21] = experiment: Insecticidal activity against female adult Earias vitella assessed as adult longevity time at 10 ug/cm3 administered through artificial diet containing Abelmoschus esculentus seed powder (reference value: 8.6 +/- 0.48 days)
Spodoptera litura [22] = experiment: Antifeedant activity against third-instar larval stage of Spodoptera litura in compound-treated castor leaves assessed as decrease in diet consumption at 10 ug/cm2 after 24 hr by no-choice leaf disk assay relative to acetone-treated control; parameters: scale not given: the % may be the effect or the level left
In short: (§2)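 Larvae were reared on castor leaves at 25 ± 2 °C. In a no-choice test, compound in acetone was painted on the abaxial side of castor leaf disks and air-dried. Five freshly molted third-instar larvae, starved 4 h, were placed per Petri dish with wet cotton. There were five replicates. After 24 h, consumed leaf area was read on a leaf area meter. %AF = 100 − (treated/control)×100.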

Spodoptera litura [23] = experiment: Insecticidal activity against adult Spodoptera litura in compound-treated castor leaves assessed as adult emergence at 10 ug/cm2 relative to control
Spodoptera litura [24] = experiment: Insecticidal activity against adult Spodoptera litura in compound-treated castor leaves assessed as adult deformity at 10 ug/cm2 relative to control
Spodoptera litura [25] = experiment: Insecticidal activity against third-instar larval stage of Spodoptera litura in compound-treated castor leaves assessed as total larval duration time at 10 ug/cm2 (reference value: 12.4 +/- 0.48 days)
Spodoptera litura [26] = experiment: Insecticidal activity against pupal stage of Spodoptera litura in compound-treated castor leaves assessed as pupal duration time at 10 ug/cm2 (reference value: 9.2 +/- 0.74 days)
Spodoptera litura [27] = experiment: Insecticidal activity against female adult Spodoptera litura in compound-treated castor leaves assessed as adult longevity time at 5 ug/cm2 (reference value: 10 +/- 0.63 days)
Spodoptera litura [28] = experiment: Antifeedant activity against third-instar larval stage of Spodoptera litura in compound-treated castor leaves assessed as decrease in diet consumption at 5 ug/cm2 after 24 hr by no-choice leaf disk assay relative to acetone-treated control; parameters: scale not given: the % may be the effect or the level left; in short: as §2
Spodoptera litura [29] = experiment: Insecticidal activity against male adult Spodoptera litura in compound-treated castor leaves assessed as adult longevity time at 5 ug/cm2 (reference value: 9.4 +/- 0.48 days)
Earias vittella [30] = experiment: Insecticidal activity against third-instar larval stage of Earias vitella assessed as larval mortality at 5 ug/cm3 administered through artificial diet containing Abelmoschus esculentus seed powder (reference value: 4%)
Earias vittella [31] = experiment: Antifeedant activity against third-instar larval stage of Earias vitella assessed as decrease in diet consumption at 5 ug/cm3 administered through artificial diet containing Abelmoschus esculentus seed powder after 24 hr relative to acetone-treated control; parameters: scale not given: the % may be the effect or the level left; in short: as §1
Spodoptera litura [32] = experiment: Insecticidal activity against adult Spodoptera litura in compound-treated castor leaves assessed as adult emergence at 5 ug/cm2 relative to control
Spodoptera litura [33] = experiment: Insecticidal activity against third-instar larval stage of Spodoptera litura in compound-treated castor leaves assessed as larval mortality at 5 ug/cm2 relative to control
Spodoptera litura [34] = experiment: Insecticidal activity against pupal stage of Spodoptera litura in compound-treated castor leaves assessed as pupal weight at 5 ug/cm2 (reference value: 302.4 +/- 5.9 mg)
Spodoptera litura [35] = experiment: Insecticidal activity against third-instar larval stage of Spodoptera litura in compound-treated castor leaves assessed as total larval duration time at 5 ug/cm2 (reference value: 12.4 +/- 0.48 days)
Spodoptera litura [36] = experiment: Insecticidal activity against pupal stage of Spodoptera litura in compound-treated castor leaves assessed as pupal mortality at 10 ug/cm2 relative to control
Spodoptera littoralis = experiment: Antifeedant activity against Spodoptera littoralis assessed as decrease in diet consumption at 200 ppm after 2 hr by leaf disk assay relative to control; parameters: scale not given: the % may be the effect or the level left
Earias vittella [37] = experiment: Insecticidal activity against pupal stage of Earias vitella assessed as pupal mortality at 5 ug/cm3 administered through artificial diet containing Abelmoschus esculentus seed powder (reference value: 8%)
Earias vittella [38] = experiment: Insecticidal activity against third-instar larval stage of Earias vitella assessed as total larval duration time at 10 ug/cm3 administered through artificial diet containing Abelmoschus esculentus seed powder (reference value: 8.2 +/- 0.48 days)
Spodoptera litura [39] = experiment: Insecticidal activity against female adult Spodoptera litura in compound-treated castor leaves assessed as adult longevity time at 10 ug/cm2 (reference value: 10 +/- 0.63 days)
Earias vittella [40] = experiment: Insecticidal activity against adult Earias vitella assessed as adult deformity at 10 ug/cm3 administered through artificial diet containing Abelmoschus esculentus seed powder (reference value: 4%)

CC(=O)OC[C@@]12[C@@H](OC(C)=O)C[C@@H](C)[C@](C)([C@@H]3C[C@H]4C=CO[C@H]4O3)[C@H]1CC[C@H](OC(C)=O)[C@]21CO1 [3-EPICARYOPTIN]
Time (Spodoptera litura [1]): 11 days
Activity (Spodoptera litura [2]): 250.2 mg
Time (Spodoptera litura [3]): 6.4 days
Time (Earias vittella [4]): 10 days
Activity (Earias vittella [5]): 60.4%
Time (Earias vittella [6]): 8.8 days
Time (Earias vittella [7]): 10.2 days
mortality at 10 µg/cm2 (Spodoptera litura [8]): 36%
Activity (Earias vittella [9]): 8%
Activity (Earias vittella [10]): 53.2 mg
Activity (Earias vittella [11]): 79.76%
mortality (Earias vittella [12]): 12%
Activity (Earias vittella [13]): 52%
mortality (Earias vittella [14]): 40%
Time (Earias vittella [15]): 5.6 days
Activity (Spodoptera litura [16]): 8.8%
mortality at 5 µg/cm2 (Spodoptera litura [17]): 26.5%
Time (Earias vittella [18]): 6.2 days
Activity (Earias vittella [19]): 57.4 mg
Time (Earias vittella [20]): 5.8 days
Time (Earias vittella [21]): 5.8 days
Activity (Spodoptera litura [22]): 82.6%
Activity (Spodoptera litura [23]): 56.8%
Activity (Spodoptera litura [24]): 12.8%
Time (Spodoptera litura [25]): 14.5 days
Time (Spodoptera litura [26]): 11.8 days
Time (Spodoptera litura [27]): 7.2 days
Activity (Spodoptera litura [28]): 73.4%
Time (Spodoptera litura [29]): 7.4 days
mortality (Earias vittella [30]): 8%
Activity (Earias vittella [31]): 73%
Activity (Spodoptera litura [32]): 64.8%
mortality at 5 µg/cm2 (Spodoptera litura [33]): 24%
Activity (Spodoptera litura [34]): 261.6 mg
Time (Spodoptera litura [35]): 14 days
mortality at 10 µg/cm2 (Spodoptera litura [36]): 30%
Activity (Spodoptera littoralis): 100%
mortality (Earias vittella [37]): 30%
Time (Earias vittella [38]): 10.3 days
Time (Spodoptera litura [39]): 6 days
Activity (Earias vittella [40]): 8%
